Experimental findings from ChEMBL document CHEMBL1152877, “Studies on depigmenting activities of dihydroxyl benzamide derivatives containing adamantane moiety” (Bioorg Med Chem Lett, 2009) are described below.

One series concerns the target T1, Tyrosinase (Agaricus bisporus, UniProt O42713).
T1 sequence (O42713 whole entry): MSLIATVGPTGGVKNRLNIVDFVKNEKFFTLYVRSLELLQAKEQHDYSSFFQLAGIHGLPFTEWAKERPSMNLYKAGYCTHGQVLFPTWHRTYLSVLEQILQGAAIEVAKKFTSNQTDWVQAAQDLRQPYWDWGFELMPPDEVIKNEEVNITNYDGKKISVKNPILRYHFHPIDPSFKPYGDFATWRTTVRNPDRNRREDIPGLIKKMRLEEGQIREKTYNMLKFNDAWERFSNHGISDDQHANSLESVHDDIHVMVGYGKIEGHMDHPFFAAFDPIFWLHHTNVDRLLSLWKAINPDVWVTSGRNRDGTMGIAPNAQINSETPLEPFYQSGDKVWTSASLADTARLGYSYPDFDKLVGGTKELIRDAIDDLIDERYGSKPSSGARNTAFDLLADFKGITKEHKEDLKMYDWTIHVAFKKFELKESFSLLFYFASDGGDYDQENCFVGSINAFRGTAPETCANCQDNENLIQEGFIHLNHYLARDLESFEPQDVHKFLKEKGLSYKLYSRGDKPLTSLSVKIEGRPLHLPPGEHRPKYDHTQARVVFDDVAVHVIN
Kind of series: Inhibition of mushroom tyrosinase activity after 20 mins. A digest of the protocol: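 Mushroom tyrosinase (2100 U/ml stock in 0.05 M phosphate pH 6.5) with 1.5 mM tyrosine stock in 0.1 M phosphate buffer pH 6.5; incubated 20 min at 37 °C, read on microplate reader. IC50 = concentration inhibiting 50% of enzyme activity, from logarithmic concentration-inhibition curves, mean of three experiments.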

The next series concerns Melan-a. As to the kind of experiment: Inhibition of melanin formation in C57BL/6J mouse Melan-a cells. It counts as functional, cell-based. Summed up:
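Murine melan-a melanocytes (C57BL/6J origin) seeded at 2 × 10⁵ cells/ml, compounds added in triplicate; medium changed daily, 4 d culture. Cells lysed in 1 N NaOH, relative melanin read at 400 nm. IC50 from logarithmic concentration-inhibition curves, means of three experiments. Viability by crystal violet (0.1% in 10% ethanol, 5 min RT; extracted with 95% ethanol 10 min).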

The nature of series [1]: Cytotoxicity against C57BL/6J mouse Melan-a cells assessed as cell survival at 30 uM by modified crystal violet assay. It counts as cell-based. The conditions noted are these: read-out: Survival. Summed up: (§1)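 Murine melan-a melanocytes (from C57BL/6 J mice) seeded at 2 × 10⁵ cells/ml, compound added in triplicate; medium changed daily over 4 d culture. Viability by modified crystal violet: PBS wash, 0.1% crystal violet in 10% ethanol 5 min at room temperature, four distilled-water rinses, retained dye extracted with 95% ethanol 10 min at room temperature. Reported as % survival at the stated concentration.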

A short description of series [2]: Cytotoxicity against C57BL/6J mouse Melan-a cells assessed as cell survival at 20 uM by modified crystal violet assay. The conditions noted are these: read-out: Survival. The class given is cell-based. Summed up:
as §1

A short description of series [3]: Cytotoxicity against C57BL/6J mouse Melan-a cells assessed as cell survival at 10 uM by modified crystal violet assay.
The nature of series [4]: Cytotoxicity against C57BL/6J mouse Melan-a cells assessed as cell survival at 50 uM by modified crystal violet assay. It counts as cell-based. The conditions noted are these: read-out: Survival. A digest of the protocol: as §1
A short description of series [5]: Cytotoxicity against C57BL/6J mouse Melan-a cells assessed as cell survival at 80 uM by modified crystal violet assay. The class given is cell-based. The conditions noted are these: read-out: Survival. Summed up:
as §1

One may read the IC50 as the concentration that inhibits the measured activity by half.

Take `O=C(NC12CC3CC(CC(C3)C1)C2)c1ccc(O)c(O)c1`: the half-inhibitory concentration (IC50) on Tyrosinase is above 200 µM; in the series with Melan-a it was 1.25 µM. In series [1], the viability at 30 µM stood at 95.2%.

In the case of `Oc1ccc(C23CC4CC(CC(C4)C2)C3)c(O)c1`, the IC50 was 0.9 µM against Tyrosinase and 8.82 µM in the series on Melan-a. The viability at 20 µM in series [2] worked out at 91.7%.

Take `Oc1ccc(O)cc1` [HYDROQUINONE]: the IC50 came out at 9.81 µM on Tyrosinase and 3.97 µM in the series on Melan-a. Besides, in series [3], the viability at 10 µM was 87.3%.

Take `O=C(NC12CC3CC(CC(C3)C1)C2)c1cc(O)ccc1O`: the IC50 at Tyrosinase is above 200 µM; with Melan-a, 9.82 µM. Also, in series [2], the viability at 20 µM worked out at 99.1%.

On to `O=C(NC12CC3CC(CC(C3)C1)C2)c1ccc(O)cc1O`, for which the concentration for half-maximal inhibition (IC50) against Tyrosinase is above 200 µM; in the series on Melan-a, 34.1 µM. Also, the viability at 50 µM in series [4] came to 99.2%.

For the molecule `O=C(NC12CC3CC(CC(C3)C1)C2)c1cc(O)cc(O)c1`, the 50% inhibitory concentration (IC50) against Tyrosinase was above 200 µM; in the series with Melan-a, 12.5 µM. Moreover, in series [1], the viability at 30 µM was 91.3%.

In the case of `O=C(NC12CC3CC(CC(C3)C1)C2)c1cccc(O)c1O`, the half-maximal inhibitory concentration (IC50) against Tyrosinase was above 200 µM; in the series with Melan-a, 0.73 µM. Further, the viability at 20 µM in series [2] worked out at 96.2%.

With `CCCCc1ccc(O)cc1O` [RUCINOL], the IC50 at Tyrosinase turned out to be 0.15 µM; in the series with Melan-a, 21.6 µM. In addition, the viability at 80 µM in series [5] came to 98.2%.
